Test results reported in ChEMBL document CHEMBL1125497, “Synthesis and anticonvulsant activity of enaminones” (J Med Chem, 1992).

Tests used:
[1] = Antiepileptic activity in male CF1 mice 30 min after administration measured in subcutaneous pentylenetetrazole (scMet) test at a dose of 100 mg/kg (no. of animals treated /protected); activity value is 1/1; type: functional, Mus musculus
[2] = Antiepileptic activity in male CF1 mice 4 hr after administration measured in maximum electroshock seizure(MES) test at a dose of 100 mg/kg (no. of animals treated /protected); activity value is 0/3; type: functional, Mus musculus
[3] = Antiepileptic activity in male CF1 mice 30 min after administration measured in maximum electroshock seizure(MES) test at a dose of 100 mg/kg (no. of animals treated /protected); activity value is 0/3; type: functional, Mus musculus
[4] = Antiepileptic activity in male CF1 mice 30 min after administration measured in neurological toxicity (Tox) test at a dose of 100 mg/kg (no. of animals treated /protected); activity value is 0/4; type: functional, Mus musculus
[5] = Antiepileptic activity in male CF1 mice 4 hr after administration measured in neurological toxicity (Tox) test at a dose of 100 mg/kg (no. of animals treated /protected); activity value is 0/2; type: functional, Mus musculus
[6] = Antiepileptic activity in male CF1 mice 4 hr after administration measured in subcutaneous pentylenetetrazole (scMet) test at a dose of 100 mg/kg (no. of animals treated /protected); activity value is 0/1; type: functional, Mus musculus
[7] = Dose elevating electroshock induced seizure by 20% in CF1 mice after ip administration.; type: functional, Mus musculus
Outline: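 In CF1 male mice (ca. 24–34 g), compound was given ip in 0.5% methylcellulose. The current giving hind limb extension in 50% of mice was found by the up-and-down method, with 15–25 mice per group and a vehicle control group run with each experimental group. At least three doses were tested. The dose raising threshold current by 20% was taken from a plot of dose against % threshold increase.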

[8] = Dose protecting 50% of the mice from tonic hind limb extension at the time of […] after ip administration.; type: functional; details: Mus musculus, Hindlimb
Outline: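 Phase II quantification in CF1 male mice (ca. 24–34 g), dosing ip or po in 0.5% methylcellulose suspension. ED50 is protection from tonic hind limb extension in MES. TD50 is rotorod neurotoxicity. Both were read at time of peak effect and derived by Litchfield–Wilcoxon with 95% confidence limits.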

[9] = Time of peak anticonvulsant effect in CF1 MICE after ip administration.; type: functional, Mus musculus
Outline: (§1)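 Male CF1 mice (ca. 24–34 g), compound in 0.5% methylcellulose suspension given ip or po; time (h) at which MES protection (against tonic hind limb extension) peaked was recorded and used for ED50 determination.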

[10] = Time of peak anticonvulsant effect in CF1 mice; type: functional, Mus musculus; outline: as §1
[11] = Time of peak neurotoxic effect in CF1 MICE after ip administration.; type: ADME, organism-based; details: mouse, in vivo
Outline: (§2)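 Male CF1 mice (ca. 24–34 g), compound ip in 0.5% methylcellulose suspension; neurological deficit assessed by rotorod test, time (h) of peak neurotoxic effect recorded for TD50 determination.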

[12] = Time of peak neurotoxic effect in CF1 mice; type: ADME; details: mouse, in vivo; outline: as §2
Rattus norvegicus [13] = assay: Average seizure score for the rat cornea 0.5 hr after intraperitoneal administration of 150 mg/Kg of compound; type: functional
Outline: (§3)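 Sprague-Dawley rats (85–95 g initial) were kindled with 4 s, 8 mA corneal stimulations (butacaine anesthesia) to 10 consecutive stage 5 seizures. After a vehicle shock and a 2-day shock-free period, test drug was given ip or po and a single shock applied at time of peak effect. Seizures were scored on a modified Racine 0–5 scale. ED50 is the dose reducing severity by 50% (Litchfield–Wilcoxon).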

Rattus norvegicus [14] = assay: Average seizure score for the rat cornea 0.5 hr after intraperitoneal administration of 200 mg/Kg of compound; type: functional; outline: as §3
Rattus norvegicus [15] = assay: Average seizure score for the rat cornea 0.5 hr after intraperitoneal administration of 0 mg/Kg of compound; type: functional
Outline: (§4)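 Sprague-Dawley rats (85–95 g initial weight) kindled by corneal stimulation (4 s, 8 mA) twice daily for 5 to 6 days, then once daily until 10 consecutive stage 5 seizures. Butacaine sulfate 1% applied to the cornea as a topical anaesthetic. After a vehicle shock and a 2-day shock-free period, drug given ip, then a single shock at the time of peak effect. Scored on the modified Racine scale (0–5).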

Rattus norvegicus [16] = assay: Average seizure score for the rat cornea 0.5 hr after intraperitoneal administration of 100 mg/Kg of compound; type: functional; outline: as §3
Rattus norvegicus [17] = assay: Average seizure score for the rat cornea 0.5 hr after intraperitoneal administration of 250 mg/Kg of compound; type: functional; outline: as §3
Rattus norvegicus [18] = assay: Dose reducing the seizure severity in rat cornea 0.5 hr after peroral administration.; type: functional; details: po; outline: as §3
Rattus norvegicus [19] = assay: Dose reducing the seizure severity in rat cornea 1 hr after peroral administration.; type: ADME, organism-based; details: po; outline: as §3
Rattus norvegicus [20] = assay: Intraperitoneal dose (0 mg/Kg) reducing rat corneal kindling 0.5 hr after administration.; type: functional; outline: as §4
Rattus norvegicus [21] = assay: Intraperitoneal dose (100 mg/Kg) reducing rat corneal kindling 0.5 hr after administration.; type: functional; outline: as §3
Rattus norvegicus [22] = assay: Intraperitoneal dose (150 mg/Kg) reducing rat corneal kindling 0.5 hr after administration.; type: functional; outline: as §3
Rattus norvegicus [23] = assay: Intraperitoneal dose (200 mg/Kg) reducing rat corneal kindling 0.5 hr after administration.; type: functional; outline: as §3
Rattus norvegicus [24] = assay: Intraperitoneal dose (250 mg/Kg) reducing rat corneal kindling 0.5 hr after administration.; type: functional; outline: as §3
[25] = Antiepileptic activity in male CF1 mice 30 min after administration measured in neurological toxicity (Tox) test at a dose of 30 mg/kg (no. of animals treated /protected); activity value is 0/4; type: functional, Mus musculus
[26] = Antiepileptic activity in male CF1 mice 30 min after administration measured in subcutaneous pentylenetetrazole (scMet) test at a dose of 300 mg/kg (no. of animals treated /protected); activity value is 0/1; type: functional, Mus musculus
[27] = Antiepileptic activity in male CF1 mice 30 min after administration measured in subcutaneous pentylenetetrazole (scMet) test at a dose of 30 mg/kg (no. of animals treated /protected); activity value is 1/1; type: functional, Mus musculus
[28] = Antiepileptic activity in male CF1 mice 4 hr after administration measured in maximum electroshock seizure(MES) test at a dose of 300 mg/kg (no. of animals treated /protected); activity value is 0/1; type: functional, Mus musculus
[29] = Antiepileptic activity in male CF1 mice 30 min after administration measured in maximum electroshock seizure(MES) test at a dose of 300 mg/kg (no. of animals treated /protected); activity value is 1/1; type: functional, Mus musculus
[30] = Antiepileptic activity in male CF1 mice 30 min after administration measured in maximum electroshock seizure(MES) test at a dose of 30 mg/kg (no. of animals treated /protected); activity value is 0/1; type: functional, Mus musculus
[31] = Antiepileptic activity in male CF1 mice 4 hr after administration measured in maximum electroshock seizure(MES) test at a dose of 30 mg/kg (no. of animals treated /protected); activity value is 0/1; type: functional, Mus musculus
[32] = Antiepileptic activity in male CF1 mice 4 hr after administration measured in neurological toxicity (Tox) test at a dose of 300 mg/kg (no. of animals treated /protected); activity value is 0/2; type: functional, Mus musculus
[33] = Antiepileptic activity in male CF1 mice 4 hr after administration measured in neurological toxicity (Tox) test at a dose of 30 mg/kg (no. of animals treated /protected); activity value is 0/2; type: functional, Mus musculus
[34] = Antiepileptic activity in male CF1 mice 4 hr after administration measured in subcutaneous pentylenetetrazole (scMet) test at a dose of 300 mg/kg (no. of animals treated /protected); activity value is 0/1; type: functional, Mus musculus
[35] = Antiepileptic activity in male CF1 mice 4 hr after administration measured in subcutaneous pentylenetetrazole (scMet) test at a dose of 30 mg/kg; activity value is 0/1; type: functional, Mus musculus
[36] = Dose at which anticonvulsant activity was observed in mice; type: functional, Mus musculus
[37] = Antiepileptic activity in male CF1 mice 30 min after administration measured in neurological toxicity (Tox) test at a dose of 300 mg/kg (no. of animals treated /protected); activity value is 2/4; type: functional, Mus musculus

COC(=O)C1C(=O)C=C(Nc2ccc([N+](=O)[O-])cc2)CC1C (configuration not stated)
Activity [1]: 1 | Activity [2]: 0 | Activity [3]: 0 | Activity [4]: 0 | Activity [5]: 0 | Activity [6]: 0

CCCC(CCC)C(=O)O [VALPROIC ACID]
Dose [7]: 132 mg/kg | ED50 [8]: 248 mg/kg | TPE [9]: 0.5 | TPE [10]: 0.25 | TPE [11]: 0.5 | TPE [12]: 0.25 | Average seizure score (Rattus norvegicus [13]): 1.2 | Average seizure score (Rattus norvegicus [14]): 0.1 | Average seizure score (Rattus norvegicus [15]): 5 | Average seizure score (Rattus norvegicus [16]): 2.6 | Average seizure score (Rattus norvegicus [17]): 0.5 | ED50 (Rattus norvegicus [18]): 96 mg/kg | ED50 (Rattus norvegicus [19]): 117 mg/kg | Reduction (Rattus norvegicus [20]): 0% | Reduction (Rattus norvegicus [21]): 49% | Reduction (Rattus norvegicus [22]): 76% | Reduction (Rattus norvegicus [23]): 98% | Reduction (Rattus norvegicus [24]): 90%

COC(=O)C1C(=O)C=C(Nc2ccc(C)cc2)CC1C (configuration not stated)
Activity [25]: 0 | Activity [26]: 0 | Activity [27]: 1 | Activity [28]: 0 | Activity [29]: 1 | Activity [30]: 0 | Activity [31]: 0 | Activity [32]: 0 | Activity [33]: 0 | Activity [34]: 0 | Activity [35]: 0 | Dose [36]: <=100 mg kg-1 | Activity [37]: 2
